Residues, ends and D or L forms follow the SMILES beside them. *: point of attachment. Cbz = O=C(OCc1ccccc1)*
Legend:
[1] = system: PD-1/NFAT reporter-Jurkat cells; experiment: PD-L1 cell-based assay
B16F10 tumor = conditions: 60 mg/kg; cited from earlier work
human SCC-3 tumor = conditions: 20 mg/kg; cited from earlier work
PD-L1 = conditions: cited from earlier work
hPD-L1 MC38 cells = experiment: PD-L1 expression and localisation by Western blotting / immunofluorescence; format: cell-based, mouse; conditions: 24 h
Method in brief: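 hPD-L1 MC38 cells were exposed for 24 h. For immunofluorescence, cells on glass-bottom dishes were treated at 1 and 10 μmol/L, fixed, permeabilized, stained overnight with anti-PD-L1, then Alexa Fluor 488 secondary with DAPI, and imaged by confocal microscopy. For Western blotting, whole cells were treated at 0.1–10 μmol/L. Per lane, 60 μg protein was run on 10% SDS-PAGE and transferred to nitrocellulose. Primary antibody was 1:1000 overnight at 4 °C; β-actin or Na/K-ATPase served as loading control. Bands were quantified by densitometry.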

COc1nc(OCc2cccc(-c3ccccc3)c2C)ccc1CNCCNC(C)=O [BMS202]
concentration required in the T cell activation assay [1]: more than 10 μmol/L | inhibition rate in B16F10 tumor (B16F10 tumor): 50.1% | inhibition rate in humanized mouse-transplanted human SCC-3 tumor (human SCC-3 tumor): 41%

C[C@@H](O)[C@H](NC(=O)N[C@@H](CC(N)=O)c1nc([C@@H](N)CO)no1)C(=O)O [CA-170]
direct binding to PD-L1 (PD-L1): no direct binding

CC(C)C[C@@H](C=O)NC(=O)[C@H](CC(C)C)NC(=O)[C@H](CC(C)C)NC(=O)OCc1ccccc1 [MG132] (Cbz-Leu-Leu-Leu-aldehyde)
PD-L1 protein expression / distribution (hPD-L1 MC38 cells): increased

CCN(CC)CCCC(C)Nc1ccnc2cc(Cl)ccc12 (stereo not drawn) [chloroquine]
PD-L1 protein expression / distribution (hPD-L1 MC38 cells): increased
